Bioassay records (PubChem BioAssay)
TRPC4 act: TRPC4 (mouse) channel activation. B-score at 10 µM. HEK293 TRPC4beta/mu-opioid, Fluo4 calcium fluorescence; stronger effect = higher value. actives 0.49% (n = 310,000). AID 2237. Q9QUQ5;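 active means B-score above 5 SD of library B-scores, and initial fluorescence ratio not above library mean plus 5 SD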;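 further: positive B-score marks a calcium rise read as TRPC4 activation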
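Assay system – TRPC4beta and mu-opioid receptor HEK293 stable cells · Measured by – Fluo4 fluorescence, kinetic · Schedule – dye loading 45 min room temperature, 110 s kinetic read · Read-out – B-scored integrated calcium fluorescence ratio · Controls – buffer and maximal DAMGO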
TRPC6 inhibitor: mouse TRPC6 channel inhibition | actives 1.1% (n = 310,000) | B-score at 10 µM | HEK293-TRPC6, membrane potential dye, ACh-evoked depolarization; stronger effect = lower value | Q61143;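 active means B-score under library mean minus 3 SD, initial fluorescence not abnormally high, positive integrated signal ratio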;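 further: B-score derived from integrated fluorescence ratio over the kinetic read; more negative B-score means stronger inhibition of depolarization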
TRPC4 PAM: allosteric potentiators of mouse TRPC4 channel; actives 0.42% (n = 310,000); B-score at 10 µM; Q9QUQ5; HEK293 TRPC4beta/mu-opioid, DAMGO EC20, Fluo-4 Ca2+ flux; stronger effect = higher value;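 active means B-score of calcium response area above 5 SD of library B-scores, with initial fluorescence ratio within 5 SD of library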;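 further: B-score of integrated fluorescence ratio over time as area under calcium response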
Kir21 block: inhibitors of mouse Kir2.1 inward-rectifier potassium channel; HEK293-Kir2.1, FluxOR thallium flux fluorescence; stronger effect = lower value; AID 1672; actives 0.85% (n = 310,000); B-score at 10 µM; P35561;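 active means fluorescence ratio B-score at or below minus 3 SD of library scores, with starting-brightness B-score within 2 SD, cut at about -4.2 in these data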;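 further: channel flux triggered by added potassium and thallium sulfate stimulus; B-score of peak minus minimum fluorescence over baseline after thallium stimulus; more negative B-score means stronger Kir2.1 block with less thallium influx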
TRPC6 activator: activators of mouse TRPC6 channel; actives 0.13% (n = 310,000); HEK293-TRPC6 membrane potential dye fluorescence; stronger effect = higher value; AID 2550; B-score at 10 µM; Q61143;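 active means B-score of the integrated fluorescence ratio above library mean plus 3 SD, and starting fluorescence ratio within library mean plus 5 SD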;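 further: higher score means more depolarization so channel activation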
TRPC4 inh: TRPC4 (mouse) channel inhibition | Q9QUQ5 | HEK293 TRPC4beta/mu-opioid, DAMGO-evoked Fluo4 calcium flux; stronger effect = lower value | B-score at 10 µM | actives 0.39% (n = 300,000);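 active means B-score over 3 SD under the library average, no early fluorescence shift, positive overall ratio signal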
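Material: HEK293 cells with stable TRPC4beta plus mu-opioid receptor expression / Probe or stimulus: DAMGO in two steps, submaximal then maximal / Compound: single concentration per test compound / Technique: kinetic Fluo4 fluorescence imaging of calcium influx / Read-out: per-well B score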
* = called active by the depositor; i = inactive; / = not tested or not shown. In the library only some 2.9% were active in any assay of this set; here they are far more common.

SMILES | TRPC4 act | TRPC6 inhibitor | TRPC4 PAM | Kir21 block | TRPC6 activator | TRPC4 inh
O=C(/C=C/c1cccc(Br)c1)NC1CCN(Cc2ccccc2)CC1 | i | i | i | -5.8* | i | i
Oc1ccccc1CN1CCC(C(O)(c2ccccc2)c2ccccc2)CC1 | i | i | i | -5.2* | i | i
Cc1nn(C(C)C)c(C)c1CN1CCCC(C(=O)c2cccc(OC(C)C)c2)C1 (configuration not stated) | i | -8.2* | i | -1.3 | i | i
CNC(=S)N1N=C(c2ccc(C)cc2)CC1c1ccc(OC)c(OC)c1 (configuration not stated) | i | i | i | -1.7 | i | i
CN(C)CCCNC(=O)c1ccc(-c2nc(-c3ccc(Cl)cc3)cs2)cc1 | i | i | i | -4.7* | i | i
CCCN(CCC)CCNC(=O)CCC(=O)Nc1ccc2nc(N3CCN(C)CC3)cc(C)c2c1 | 87* | i | i | 0.39 | i | i
O=C1/C(=C/c2ccc([N+](=O)[O-])cc2)C=C(c2ccccc2)N1c1ccccc1 | i | i | i | 1.3 | i | i
CC1CCN(CCOc2ccc(C(=O)c3ccccc3)cc2)CC1 | i | i | i | -3.5 | i | i
CC1CN(c2nn3c(=O)c4ccccc4nc3c3ccccc23)CC(C)O1 (configuration not stated) | i | i | i | -0.23 | i | i
CC(=O)Nc1cccc(NC(=S)Nc2cccc(Cl)c2Cl)c1 | i | i | i | 0.23 | i | i
Cc1c(C(=O)N2CCOCC2)c(S(=O)(=O)N2CCN(c3ccc(Cl)cc3)CC2)c(C)n1C | i | i | i | 0.74 | i | i
CC1(C(=O)OCc2cc(=O)n3cc(Br)ccc3n2)CC1(Cl)Cl (configuration not stated) | i | i | 15* | -0.06 | i | i
CCN1CCN(c2c(Cl)cccc2NC(=O)c2ccco2)CC1 | 65* | i | i | -1.8 | i | i
COc1ccccc1CC(=O)N1CCN(S(=O)(=O)c2ccccc2)CC1 | i | i | 20* | -1.4 | i | i
CCCCN(C)C(=O)c1cn(CC)c2ccc(S(=O)(=O)N(C)C)cc2c1=O | i | i | i | -0.52 | i | i
COc1ccc(NC(=O)CN(C)CC(=O)Nc2ccc3c(c2)CCC3)cc1 | i | i | i | -0.36 | i | i
CN1CCC(=C2c3ccccc3CCc3sccc32)CC1 | i | -6.7* | i | -1.1 | i | i
O=S1(=O)CCOCCCN1Cc1ccccc1F | i | i | i | 2.6 | i | i
CCCCN(C)CCNC(=S)Nc1ccc2nc(N3CCN(CC)CC3)cc(C)c2c1 | i | i | 16* | -3.2 | i | i
COc1ccc(C2=NOC(Cn3c(Cc4ccc(Cl)cc4)nc4c3c(=O)n(C)c(=O)n4C)C2)cc1 (configuration not stated) | i | i | 10* | 1.5 | i | i
CCN1CCN(c2ccc(S(=O)(=O)N3CCCCC3)cc2NC(=O)COc2ccccc2)CC1 | 125* | i | i | 0.43 | i | i
CC(C)n1c(SCc2ccccc2F)nc2c1c(=O)n(C)c(=O)n2C | i | i | i | -4.6* | i | i
COc1cccc(OCCNCc2ccccc2)c1 | i | i | i | -0.91 | i | i
CC(C)(C)OC(=O)NCCc1nnc(SCC(=O)c2ccc(Cl)cc2)o1 | i | i | i | 0.42 | i | i
CCOc1ccc(CCNC(=O)CSCc2ccc(C)cc2)cc1OCC | i | i | i | -6* | i | i
SMILES | TRPC4 act | TRPC6 inhibitor | TRPC4 PAM | Kir21 block | TRPC6 activator | TRPC4 inh
CCC1CCCCN1S(=O)(=O)c1ccccc1[N+](=O)[O-] (configuration not stated) | i | i | i | -4.3* | i | i
O=C(COc1ccccc1)N1c2ccccc2Sc2ccccc21 | i | i | i | -0.97 | i | i
CCN(Cc1ccccc1)Cc1nnnn1Cc1ccccc1 | i | i | i | -6.9* | i | i
Cc1nc(NCC(c2ccccc2)N(C)C)c2c(C)c(C)sc2n1 (configuration not stated) | 267* | i | i | 0.48 | i | i
CCSC(C)CC1C/C(=N/O)c2c(CC)noc2C1 (configuration not stated) | i | i | i | -0.13 | i | i
Cc1ccc(C(C)C)c(OCCCN(C)Cc2ccccc2)c1 | i | i | i | -11* | i | i
O=C(/C=C/c1ccccc1)N/C(=C/c1ccccc1)C(=O)NCCCO | i | i | i | 0.59 | i | i
Nc1ncc(Br)cc1S(=O)(=O)Nc1ccccc1F | i | i | i | -0.17 | i | i
COc1ccc(C2c3c(ncn(CCCO)c3=N)Oc3ccc4ccccc4c32)cc1 (configuration not stated) | i | i | i | -3 | i | i
CC(C)c1ccc(NC(=O)C2C3C=CC4(O3)C2C(=O)N(CCCN2CCOCC2)C4C(=O)NC2CCCCC2)cc1 (configuration not stated) | i | i | i | 0.95 | i | i
NC(=S)C(c1ccccc1)c1ncc(C(F)(F)F)cc1Cl (configuration not stated) | i | i | i | -2.8 | i | i
CCn1cc(S(=O)(=O)NC(C)c2cc(OC)ccc2OC)cn1 (configuration not stated) | i | i | i | 0.76 | i | i
Cc1cc(Nc2cccc(Br)c2)c2ccccc2n1 | i | i | i | -1.8 | i | i
COc1ccc(NC(=O)C2Cc3cc(S(=O)(=O)N4CCCCC4)ccc3N2C(C)=O)cc1Cl (configuration not stated) | i | i | i | 1.9 | i | i
Oc1ccc(-c2[nH]ncc2-c2cnn(-c3ccccc3)c2)c(O)c1 | i | i | i | 0 | i | -5*
Cc1c(Cl)cccc1NC(=O)CSc1nnc(CCNC(=O)OC(C)(C)C)o1 | i | i | i | -1.9 | i | i
CCC(C(=O)Nc1ccccc1-c1ccccc1)c1ccccc1 (configuration not stated) | i | i | i | -4.9* | i | i
COc1ccc(OCCN(C)Cc2c(O)ccc3ccccc23)cc1 | i | i | 18* | -0.69 | i | i
CC1(C)CC(=O)C(C(c2ccc(F)cc2)C2C(=O)CC(C)(C)CC2=O)C(=O)C1 | i | i | i | 1.8 | i | i
CCCCN(CC)CCNC(=O)c1cc2cc3ccc(Cl)cc3nc2o1 | 103* | i | 13* | -0.91 | i | i
Nc1ccc2c(c1)C(=O)Cc1ccccc1S2 | i | i | i | 0.92 | i | i
COCCCN1C(=O)c2ccc(C(=O)OCC(=O)N(CCC#N)c3cc(C)cc(C)c3)cc2C1=O | i | i | i | -1 | i | i
